Assay results as given in PMC8521277 (The EMBO Journal, 2021).

B1: GM3S: GM3 synthase, expressed in cells (protein)
chain: MRTKAAGCAERRPLQPRTEAAAAPAGRAMPSEYTYVKLRSDCSRPSLQWYTRAQSKMRRPSLLLKDILKCTLLVFGVWILYILKLNYTTEECDMKKMHYVDPDHVKRAQKYAQQVLQKECRPKFAKTSMALLFEHRYSVDLLPFVQKAPKDSEAESKYDPPFGFRKFSSKVQTLLELLPEHDLPEHLKAKTCRRCVVIGSGGILHGLELGHTLNQFDVVIRLNSAPVEGYSEHVGNKTTIRMTYPEGAPLSDLEYYSNDLFVAVLFKSVDFNWLQAMVKKETLPFWVRLFFWKQVAEKIPLQPKHFRILNPVIIKETAFDILQYSEPQSRFWGRDKNVPTIGVIAVVLATHLCDEVSLAGFGYDLNQPRTPLHYFDSQCMAAMNFQTMHNVTTETKFLLKLVKEGVVKDLSGGIDREF
modifications: left off: HA, end not stated, kept
B2: Gb3S: Gb3 synthase, expressed in cells (protein)
chain: MSKPPDLLLRLLRGAPRQRVCTLFIIGFKFTFFVSIMIYWHVVGEPKEKGQLYNLPAEIPCPTLTPPTPPSHGPTPGNIFFLETSDRTNPNFLFMCSVESAARTHPESHVLVLMKGLPGGNASLPRHLGISLLSCFPNVQMLPLDLRELFRDTPLADWYAAVQGRWEPYLLPVLSDASRIALMWKFGGIYLDTDFIVLKNLRNLTNVLGTQSRYVLNGAFLAFERRHEFMALCMRDFVDHYNGWIWGHQGPQLLTRVFKKWCSIRSLAESRACRGVTTLPPEAFYPIPWQDWKKYFEDINPEELPRLLSATYAVHVWNKKSQGTRFEATSRALLAQLHARYCPTTHEAMKMYL
modifications: left off: HA, end not stated, kept
B3: GCS: GlcCer synthase, full‐length, expressed in cells (protein)
chain: MALLDLALEGMAVFGFVLFLVLWLMHFMAIIYTRLHLNKKATDKQPYSKLPGVSLLKPLKGVDPNLINNLETFFELDYPKYEVLLCVQDHDDPAIDVCKKLLGKYPNVDARLFIGGKKVGINPKINNLMPGYEVAKYDLIWICDSGIRVIPDTLTDMVNQMTEKVGLVHGLPYVADRQGFAATLEQVYFGTSHPRYYISANVTGFKCVTGMSCLMRKDVLDQAGGLIAFAQYIAEDYFMAKAIADRGWRFAMSTQVAMQNSGSYSISQFQSRMIRWTKLRINMLPATIICEPISECFVASLIIGWAAHHVFRWDIMVFFMCHCLAWFIFDYIQLRGVQGGTLCFSKLDYAVAWFIRESMTIYIFLSALWDPTISWRTGRYRLRCGGTAEEILDV
modifications: left off: HA (9aa), internal (between the two Gly residues of DPTISWRTGRYRLRCGGTAEEILDV), kept
B4: GCS‐HAN: GCS with a HA‐tag in the N‐terminal tail (protein, UniProt Q16739 1-394, looked up)
Ceramide glucosyltransferase: B3 chain
modifications: HA tag in N-terminal tail
B5: GCS‐HAC: GCS with a HA‐tag at the C‐terminus (protein, UniProt Q16739 1-394, looked up)
Ceramide glucosyltransferase: B3 chain
modifications: C-terminal HA tag
B6: LCS: LacCer synthase, expressed in cells (protein)
chain: MRARRGLLRLPRRSLLAALFFFSLSSSLLYFVYVAPGIVNTYLFMMQAQGILIRDNVRTIGAQVYEQVLRSAYAKRNSSVNDSDYPLDLNHSETFLQTTTFLPEDFTYFANHTCPERLPSMKGPIDINMSEIGMDYIHELFSKDPTIKLGGHWKPSDCMPRWKVAILIPFRNRHEHLPVLFRHLLPMLQRQRLQFAFYVVEQVGTQPFNRAMLFNVGFQEAMKDLDWDCLIFHDVDHIPESDRNYYGCGQMPRHFATKLDKYMYLLPYTEFFGGVSGLTVEQFRKINGFPNAFWGWGGEDDDLWNRVQNAGYSVSRPEGDTGKYKSIPHHHRGEVQFLGRYALLRKSKERQGLDGLNNLNYFANITYDALYKNITVNLTPELAQVNEY
modifications: left off: HA, end not stated, kept
B7: GCS‐Δ3C (protein)
chain: MALLDLALEGMAVFGFVLFLVLWLMHFMAIIYTRLHLNKKATDKQPYSKLPGVSLLKPLKGVDPNLINNLETFFELDYPKYEVLLCVQDHDDPAIDVCKKLLGKYPNVDARLFIGGKKVGINPKINNLMPGYEVAKYDLIWICDSGIRVIPDTLTDMVNQMTEKVGLVHGLPYVADRQGFAATLEQVYFGTSHPRYYISANVTGFKCVTGMSCLMRKDVLDQAGGLIAFAQYIAEDYFMAKAIADRGWRFAMSTQVAMQNSGSYSISQFQSRMIRWTKLRINMLPATIICEPISECFVASLIIGWAAHHVFRWDIMVFFMCHCLAWFIFDYIQLRGVQGGTLCFSKLDYAVAWFIRESMTIYIFLSALWDPTISWRTGRYRLRCGGTAEEI
modifications: left off: HA (9aa), internal (between the two Gly residues of DPTISWRTGRYRLRCGGTAEEI), kept

Experiments:
HeLa cells [1] = test: Localization of SL biosynthetic enzymes after Brefeldin A, immunofluorescence; assay type: cell-based, human; conditions: BFA 5 μg/ml, 30 min; SMS1 also in punctate structures
HeLa cells [2] = test: [3H]-sphingosine pulse-chase assay after expression of GCS constructs; assay type: cell-based, human; conditions: 8 h chase, two independent experiments; for increase in GSL production: transfected construct 16 h
Procedure, shortened: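 HeLa cells were transfected with GCS constructs for 16 h, with non-transfected cells run alongside. Cells were pulse-labelled for 2 h with [3H]-sphingosine (final 0.1 μCi/ml) in serum-free DMEM with 1% fatty-acid-free BSA, then chased 8 h in complete medium with or without BFA (5 μg/ml). Lipids were extracted and resolved by HPTLC (chloroform/methanol/water 65:25:4). Total GSL radioactivity is given as fold change versus control, mean ± SD of two experiments, with Student's t-test.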

[3] = biological target: GRASP domain of GRASP55 (recombinant protein used for ITC); test: ITC
GRASP55‐GFP = test: Co-immunoprecipitation of HA-tagged enzymes with GRASP55-GFP in HeLa cells; assay type: binding, human; conditions: anti-GFP IP, anti-HA blot
Procedure, shortened: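 HeLa cells were co-transfected with HA-tagged GCS, LCS, GM3S or Gb3S plus GRASP55-GFP. Cells were lysed and immunoprecipitated with anti-GFP antibody or control IgG. Interaction was read by Western blotting with anti-HA antibody.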

endogenous GRASP55 = assay type: binding, human; conditions: HA-tagged enzymes, WI-26 fibroblasts, anti-HA IP

Row | Molecule | co-immunoprecipitation with GRASP55-GFP (in words) (GRASP55‐GFP) | co-immunoprecipitation with endogenous GRASP55 (in words) (endogenous GRASP55) | other results
1 | C[C@H]1CCC/C=C/[C@@H]2C[C@H](O)C[C@H]2[C@H](O)/C=C/C(=O)O1 [Brefeldin A, reference compound] | – | – | localization of SL biosynthetic enzymes (in words) (HeLa cells [1]): translocation of the enzymes back into the ER; effect on differences in GSL production between GCS constructs (in words) (HeLa cells [2]; BFA 5 μg/ml): neutralized these differences
2 | GCS C-terminal cytosolic tail peptide (biotinylated, WT) | – | – | Kd [3]: 2 µM
3 | B1 | do not interact | – | –
4 | B2 | do not interact | – | –
5 | B3 | co‐immunoprecipitated with GRASP55‐GFP | interaction of GCS and LCS with endogenous GRASP55 was also observed | –
6 | B4 | – | – | increase in GSL production (HeLa cells [2]): 2.6 fold
7 | B5 | – | – | increase in GSL production (HeLa cells [2]): 2.3 fold
8 | B6 | co‐immunoprecipitated with GRASP55‐GFP | interaction of GCS and LCS with endogenous GRASP55 was also observed | –
9 | B7 | – | impaired the interaction | –
